In ChEMBL document CHEMBL3272259, “Nitroimidazoles with antibacterial activity against Neisseria gonorrhoeae” (1977):
In brackets after ≈: the same amount, converted by molar mass. Activity calls are given as the source filed them. The rule behind the calls is not given here.

What was measured:
Clostridium perfringens = test: Antibacterial activity against Clostridium perfringens ATCC 13124 after 24 hrs by ten-fold serial dilution method; type: functional; conditions: ATCC 13124, 24 h
In short: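 Grown in Fluid Thioglycollate Broth and incubated 24 h at 37 °C. Growth was checked by eye after incubation. MIC was taken as the lowest concentration, in μg/mL, that prevented visible growth.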

Bacteroides fragilis = test: Antibacterial activity against Bacteroides fragilis ATCC 23745 after 24 hrs by ten-fold serial dilution method; type: functional; conditions: ATCC 23745, 24 h
In short: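 Grown in Fluid Thioglycollate Broth and incubated 24 h at 37 °C. Growth was read by eye, and the MIC (µg/mL) is the lowest concentration that prevented visible growth.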

Neisseria gonorrhoeae = test: Antibacterial activity against Neisseria gonorrhoeae ATCC 19424 after 48 hrs by ten-fold serial dilution method; type: functional; conditions: ATCC 19424, 48 h
In short: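 Tested on chocolate agar made from GC agar base with hemoglobin and Supplement C, incubated 48 h at 37 °C. Plates were checked visually, and the MIC (µg/mL) is the lowest concentration with no visible growth.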

Trichomonas vaginalis = test: Antibacterial activity against Trichomonas vaginalis ATCC 30001 after 48 hrs by ten-fold serial dilution method; type: functional; conditions: ATCC 30001, 48 h
In short: (§1)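 Trichomonads were cultured in Diamond medium with 5% serum and incubated 48 h at 37 °C. Cultures were examined microscopically for motile cells, and the MIC (µg/mL) is the lowest concentration giving no motile organisms.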

Tritrichomonas foetus = test: Antibacterial activity against Tritrichomonas foetus 1002-96-27 after 48 hrs by ten-fold serial dilution method; type: functional; conditions: 1002-96-27, 48 h; in short: as §1
Pentatrichomonas hominis = test: Antibacterial activity against Pentatrichomonas hominis ATCC 30000 after 48 hrs by ten-fold serial dilution method; type: functional; conditions: ATCC 30000, 48 h; in short: as §1
Candida albicans = test: Antifungal activity against Candida albicans; type: functional, organism-based

SMILES | MIC (Clostridium perfringens) | MIC (Bacteroides fragilis) | MIC (Neisseria gonorrhoeae) | MIC (Trichomonas vaginalis) | MIC (Tritrichomonas foetus) | MIC (Pentatrichomonas hominis) | Activity (Candida albicans)
Cc1ncc([N+](=O)[O-])n1CCO [METRONIDAZOLE] | 10 µg/mL (≈ 58.4 µM) | 1 µg/mL (≈ 5.84 µM) | > 100 µg/mL | 10 µg/mL (≈ 58.4 µM) | 1 µg/mL (≈ 5.84 µM) | 1 µg/mL (≈ 5.84 µM) | inactive
Br.Cn1ccnc1SCCOc1ccc([N+](=O)[O-])cc1 | > 100 µg/mL | > 100 µg/mL | 100 µg/mL | > 100 µg/mL | > 100 µg/mL | > 100 µg/mL | inactive
Cn1c([N+](=O)[O-])cnc1SCCCCCCCC(=O)O | 0.1 µg/mL (≈ 0.332 µM) | 10 µg/mL (≈ 33.2 µM) | 0.1 µg/mL (≈ 0.332 µM) | 1 µg/mL (≈ 3.32 µM) | 1 µg/mL (≈ 3.32 µM) | 1 µg/mL (≈ 3.32 µM) | inactive
Cn1c([N+](=O)[O-])cnc1SCCCCCCOc1ccc(C(=O)O)cc1 | 10 µg/mL (≈ 26.4 µM) | 1 µg/mL (≈ 2.64 µM) | 0.1 µg/mL (≈ 0.264 µM) | 1 µg/mL (≈ 2.64 µM) | 1 µg/mL (≈ 2.64 µM) | 1 µg/mL (≈ 2.64 µM) | inactive
Br.Cn1ccnc1SCCCCOc1ccccc1 | > 100 µg/mL | > 100 µg/mL | 100 µg/mL | > 100 µg/mL | > 100 µg/mL | > 100 µg/mL | inactive
COC(=O)CCCCCCCCCCSc1ncc([N+](=O)[O-])n1C | > 100 µg/mL | > 100 µg/mL | > 100 µg/mL | > 100 µg/mL | > 100 µg/mL | > 100 µg/mL | inactive
CCOC(=O)c1ccc(OCCCCCCSc2ncc([N+](=O)[O-])n2C)c([N+](=O)[O-])c1 | 100 µg/mL (≈ 221 µM) | 10 µg/mL (≈ 22.1 µM) | > 100 µg/mL | 10 µg/mL (≈ 22.1 µM) | 100 µg/mL (≈ 221 µM) | 10 µg/mL (≈ 22.1 µM) | inactive
Cn1c([N+](=O)[O-])cnc1SCCOc1ccc(Br)cc1 | > 100 µg/mL | 100 µg/mL (≈ 279 µM) | > 100 µg/mL | 10 µg/mL (≈ 27.9 µM) | 10 µg/mL (≈ 27.9 µM) | 10 µg/mL (≈ 27.9 µM) | inactive
Cn1c([N+](=O)[O-])cnc1SCCOc1ccc([N+](=O)[O-])cc1 | 100 µg/mL (≈ 308 µM) | 100 µg/mL (≈ 308 µM) | > 100 µg/mL | 10 µg/mL (≈ 30.8 µM) | 100 µg/mL (≈ 308 µM) | 1 µg/mL (≈ 3.08 µM) | inactive
Cn1c([N+](=O)[O-])cnc1SCCCCCC(=O)O | 10 µg/mL (≈ 36.6 µM) | 100 µg/mL (≈ 366 µM) | 0.1 µg/mL (≈ 0.366 µM) | 1 µg/mL (≈ 3.66 µM) | 1 µg/mL (≈ 3.66 µM) | 1 µg/mL (≈ 3.66 µM) | inactive
Br.Cn1ccnc1SCCCCCCCCCCC(=O)O | > 100 µg/mL | > 100 µg/mL | > 100 µg/mL | > 100 µg/mL | > 100 µg/mL | > 100 µg/mL | inactive
Cn1c([N+](=O)[O-])cnc1SCCOc1ccc(C(=O)[O-])cc1.[Na+] | 10 µg/mL | 1 µg/mL | 1 µg/mL | 1 µg/mL | 10 µg/mL | 1 µg/mL | –
Cn1c([N+](=O)[O-])cnc1SCCCCCCCOc1ccccc1[N+](=O)[O-] | > 100 µg/mL | > 100 µg/mL | > 100 µg/mL | 100 µg/mL (≈ 254 µM) | 100 µg/mL (≈ 254 µM) | 100 µg/mL (≈ 254 µM) | inactive
Cn1c([N+](=O)[O-])cnc1SCCCCCCCCCCC(=O)O | 10 µg/mL (≈ 29.1 µM) | 10 µg/mL (≈ 29.1 µM) | 0.1 µg/mL (≈ 0.291 µM) | 10 µg/mL (≈ 29.1 µM) | 10 µg/mL (≈ 29.1 µM) | 10 µg/mL (≈ 29.1 µM) | inactive
CCOC(=O)c1ccc(OCCCCSc2nccn2C)cc1 [listing 1 of 2 here] | > 100 µg/mL | > 100 µg/mL | > 100 µg/mL | > 100 µg/mL | > 100 µg/mL | > 100 µg/mL | –
Cn1c([N+](=O)[O-])cnc1SCCCCOc1ccc(C(=O)O)cc1 | 10 µg/mL (≈ 28.5 µM) | 10 µg/mL (≈ 28.5 µM) | 100 µg/mL (≈ 285 µM) | 1 µg/mL (≈ 2.85 µM) | 1 µg/mL (≈ 2.85 µM) | 1 µg/mL (≈ 2.85 µM) | inactive

SMILES | MIC (Clostridium perfringens) | MIC (Bacteroides fragilis) | MIC (Neisseria gonorrhoeae) | MIC (Trichomonas vaginalis) | MIC (Tritrichomonas foetus) | MIC (Pentatrichomonas hominis) | Activity (Candida albicans)
Cn1c([N+](=O)[O-])cnc1SCCC(=O)O | 10 µg/mL (≈ 43.2 µM) | 10 µg/mL (≈ 43.2 µM) | 10 µg/mL (≈ 43.2 µM) | 10 µg/mL (≈ 43.2 µM) | 10 µg/mL (≈ 43.2 µM) | 10 µg/mL (≈ 43.2 µM) | inactive
Cn1ccnc1SCCOc1ccc(C#N)cc1 [listing 1 of 2 here] | – | – | – | – | – | – | inactive
Cn1ccnc1SCCOc1ccc(C#N)cc1 [listing 2 of 2 here] | > 100 µg/mL | > 100 µg/mL | > 100 µg/mL | > 100 µg/mL | > 100 µg/mL | > 100 µg/mL | –
Cn1c([N+](=O)[O-])cnc1[S+]([O-])CCCCC(=O)O (stereo unspecified) | > 100 µg/mL | 100 µg/mL (≈ 363 µM) | 100 µg/mL (≈ 363 µM) | 100 µg/mL (≈ 363 µM) | > 100 µg/mL | 100 µg/mL (≈ 363 µM) | inactive
Cn1c([N+](=O)[O-])cnc1S(=O)(=O)CCCCCCCOc1ccccc1[N+](=O)[O-] | > 100 µg/mL | > 100 µg/mL | > 100 µg/mL | > 100 µg/mL | > 100 µg/mL | > 100 µg/mL | inactive
Cn1c([N+](=O)[O-])cnc1[S+]([O-])CCC(=O)O (stereo unspecified) | 100 µg/mL (≈ 404 µM) | 10 µg/mL (≈ 40.4 µM) | > 100 µg/mL | 10 µg/mL (≈ 40.4 µM) | 10 µg/mL (≈ 40.4 µM) | 10 µg/mL (≈ 40.4 µM) | inactive
Cn1c([N+](=O)[O-])cnc1SCCOc1ccc(C(=O)O)cc1 [listing 1 of 2 here] | – | – | – | – | – | – | inactive
Br.CCOC(=O)c1ccc(OCCCCSc2nccn2C)cc1 | > 100 µg/mL | > 100 µg/mL | > 100 µg/mL | 100 µg/mL | 100 µg/mL | 100 µg/mL | –
Br.Cn1ccnc1SCCOc1ccc(C#N)cc1 | > 100 µg/mL | > 100 µg/mL | > 100 µg/mL | > 100 µg/mL | > 100 µg/mL | > 100 µg/mL | –
Cn1ccnc1SCCCCC(=O)O | > 100 µg/mL | > 100 µg/mL | > 100 µg/mL | > 100 µg/mL | > 100 µg/mL | > 100 µg/mL | inactive
Cn1c([N+](=O)[O-])cnc1SCCCCCCCCCC(=O)O | 10 µg/mL (≈ 30.4 µM) | 10 µg/mL (≈ 30.4 µM) | 0.1 µg/mL (≈ 0.304 µM) | 10 µg/mL (≈ 30.4 µM) | 1 µg/mL (≈ 3.04 µM) | 1 µg/mL (≈ 3.04 µM) | inactive
Cn1c([N+](=O)[O-])cnc1SCCOc1ccc(C(=O)O)cc1 [listing 2 of 2 here] | 10 µg/mL (≈ 30.9 µM) | 10 µg/mL (≈ 30.9 µM) | 1 µg/mL (≈ 3.09 µM) | 1 µg/mL (≈ 3.09 µM) | 1 µg/mL (≈ 3.09 µM) | 1 µg/mL (≈ 3.09 µM) | –
Cn1c([N+](=O)[O-])cnc1SCCCCC(=O)O | – | 1 µg/mL (≈ 3.86 µM) | 1 µg/mL (≈ 3.86 µM) | 1 µg/mL (≈ 3.86 µM) | 1 µg/mL (≈ 3.86 µM) | 1 µg/mL (≈ 3.86 µM) | inactive
Cn1c([N+](=O)[O-])cnc1SCCOc1ccc(C#N)cc1 | 100 µg/mL (≈ 329 µM) | – | 100 µg/mL (≈ 329 µM) | 1 µg/mL (≈ 3.29 µM) | 1 µg/mL (≈ 3.29 µM) | 1 µg/mL (≈ 3.29 µM) | inactive
CCOC(=O)c1ccc(OCCCCSc2nccn2C)cc1 [listing 2 of 2 here] | – | – | – | – | – | – | inactive
